Measured values taken from ChEMBL document CHEMBL1140964, “1,8-Naphthyridines VII. New substituted 5-amino[1,2,4]triazolo[4,3-a][1,8]naphthyridine-6-carboxamides and their isosteric analogues, exhibiting notable anti-inflammatory and/or analgesic activities, but no acute gastrolesivity” (Eur J Med Chem, 2008).

Tests used:
Mus musculus [1] = organism: Mus musculus; test: animal or person; settings: Swiss, po, read-out: INH
Rattus norvegicus [2] = test: Antiinflammatory activity against carrageenan-induced paw edema in Wistar rat at 10 mg/kg, po dose administered 1 hr before carrageenan challenge assessed after 3 hrs; assay type: functional
Rattus norvegicus [3] = test: Antiinflammatory activity against carrageenan-induced paw edema in Wistar rat at 200 mg/kg, po dose administered 1 hr before carrageenan challenge assessed after 3 hrs; assay type: functional
Mus musculus [4] = test: Antinociceptive activity in Swiss mouse assessed as inhibition of acetic acid-induced writhing response at 100 mg/kg, po dose administered 1 hr before acetic acid challenge measured for 30 mins; assay type: functional
Summary of the method: (§1)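 Swiss mice (25–35 g, either sex), fasted overnight, received compound orally in 0.5% methylcellulose or vehicle, with 8–10 per group. Testing started at 100 mg/kg with successive twofold dose reductions. Writhes were counted for 30 min after acetic acid injection. Percent inhibition of the writhing response was calculated versus vehicle controls (Student's t-test).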

Mus musculus [5] = test: Antinociceptive activity in Swiss mouse assessed as inhibition of acetic acid-induced writhing response at 0.8 mg/kg, po dose administered 1 hr before acetic acid challenge measured for 30 mins; assay type: functional
Mus musculus [6] = test: Sedative activity in Swiss mouse assessed as inhibition on spontaneous locomotor activity at 12.5 mg/kg, po dose measured for every 5 mins during 60 to 90 mins; assay type: ADME, organism-based; design: dose 12.5 mg/kg, route oral
Summary of the method: (§2)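 Fasted Swiss mice (25–35 g, either sex) were given compound orally in 0.5% methylcellulose or vehicle. Each mouse was placed alone in a photobeam-type activity cage, with counts recorded every 5 min for 90 min. Pulses from the final 30 min were scored, with testing run 9:00–13:00. Percent inhibition was calculated versus controls (Student's t-test).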

Mus musculus [7] = test: Antinociceptive activity in Swiss mouse assessed as inhibition of acetic acid-induced writhing response at 200 mg/kg, po dose administered 1 hr before acetic acid challenge measured for 30 mins; assay type: functional
Mus musculus [8] = test: Antinociceptive activity in Swiss mouse assessed as inhibition of acetic acid-induced writhing response at 12.5 mg/kg, po dose administered 1 hr before acetic acid challenge measured for 30 mins; assay type: functional
Summary of the method: as §1

Mus musculus [9] = test: Sedative activity in Swiss mouse assessed as inhibition of spontaneous locomotor activity at 100 mg/kg, po dose measured for every 5 mins during 60 to 90 mins; assay type: organism-based; design: dose 100 mg/kg, route oral
Summary of the method: as §2

Mus musculus [10] = test: Antinociceptive activity in Swiss mouse assessed as inhibition of acetic acid-induced writhing response at 1.6 mg/kg, po dose administered 1 hr before acetic acid challenge measured for 30 mins; assay type: functional
Mus musculus [11] = test: Antinociceptive activity in Swiss mouse assessed as inhibition of acetic acid-induced writhing response at 50 mg/kg, po dose administered 1 hr before acetic acid challenge measured for 30 mins; assay type: functional
Summary of the method: as §1

Mus musculus [12] = test: Sedative activity in Swiss mouse assessed as inhibition on spontaneous locomotor activity at 25 mg/kg, po measured for every 5 mins during 60 to 90 mins; assay type: functional, organism-based; design: dose 25 mg/kg, route oral
Summary of the method: as §2

Mus musculus [13] = test: Antinociceptive activity in Swiss mouse assessed as inhibition of acetic acid-induced writhing response at 3.12 mg/kg, po dose administered 1 hr before acetic acid challenge measured for 30 mins; assay type: functional
Rattus norvegicus [14] = test: Acute gastrolesivity in Wistar rat assessed as appearance of gastric lesions at 200 mg/kg, po after 5 hrs; assay type: toxicity, organism-based, Stomach; design: dose 200 mg/kg, route oral; settings: in vivo
Summary of the method: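 Wistar rats (250–300 g, either sex), fasted overnight, given the compound orally at 200 mg kg-1 as a suspension in 0.5% methylcellulose by gavage (1 mL/100 g); 8 rats per compound. Stomachs were fixed in 2% formalin, opened along the greater curvature, and examined under a stereomicroscope by a blinded observer. The result is the number of rats with gastric damage over the number treated.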

Mus musculus [15] = test: Antinociceptive activity in Swiss mouse assessed as inhibition of acetic acid-induced writhing response at 25 mg/kg, po dose administered 1 hr before acetic acid challenge measured for 30 mins; assay type: functional
Summary of the method: as §1

Mus musculus [16] = test: Sedative activity in Swiss mouse assessed as inhibition on spontaneous locomotor activity at 6.25 mg/kg, po measured for every 5 mins during 60 to 90 mins; assay type: ADME, organism-based; design: dose 6.25 mg/kg, route oral
Summary of the method: as §2

Mus musculus [17] = test: Antinociceptive activity in Swiss mouse assessed as inhibition of acetic acid-induced writhing response at 6.25 mg/kg, po dose administered 1 hr before acetic acid challenge measured for 30 mins; assay type: functional
Summary of the method: as §1

Rattus norvegicus [18] = test: Antiinflammatory activity against carrageenan-induced paw edema in Wistar rat at 100 mg/kg, po dose administered 1 hr before carrageenan challenge assessed after 3 hrs; assay type: functional
Summary of the method: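 Wistar rats (250–300 g, either sex), fasted overnight, dosed by oral gavage with the compound suspended in 0.5% methylcellulose. Controls received vehicle alone, with 8–10 animals per group. Dosing started at 100 mg/kg and was halved stepwise. Carrageenan (1%, 0.1 mL) was injected subplantar 1 h post-dose. Paw volume was measured by plethysmometer immediately and at 3 h, and % inhibition of swelling was calculated versus controls (Student's t-test).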

Compound	inhibition in vivo at 10 mg/kg (Mus musculus [1]) [%]	inhibition in vivo at 10 mg/kg (Rattus norvegicus [2]) [%]	inhibition in vivo at 200 mg/kg (Rattus norvegicus [3]) [%]	inhibition in vivo at 100 mg/kg (Mus musculus [4]) [%]	inhibition in vivo at 0.8 mg/kg (Mus musculus [5]) [%]	inhibition at 12.5 mg/kg (Mus musculus [6]) [%]	inhibition in vivo at 200 mg/kg (Mus musculus [7]) [%]	inhibition in vivo at 12.5 mg/kg (Mus musculus [8]) [%]	inhibition at 100 mg/kg (Mus musculus [9]) [%]	inhibition in vivo at 1.6 mg/kg (Mus musculus [10]) [%]	inhibition in vivo at 50 mg/kg (Mus musculus [11]) [%]	inhibition at 25 mg/kg (Mus musculus [12]) [%]	inhibition in vivo at 3.12 mg/kg (Mus musculus [13]) [%]	Activity (Rattus norvegicus [14])	inhibition in vivo at 25 mg/kg (Mus musculus [15]) [%]	inhibition at 6.25 mg/kg (Mus musculus [16]) [%]	inhibition in vivo at 6.25 mg/kg (Mus musculus [17]) [%]	inhibition in vivo at 100 mg/kg (Rattus norvegicus [18]) [%]
COc1ccc2c(c1)c(CC(=O)O)c(C)n2C(=O)c1ccc(Cl)cc1 [INDOMETHACIN]	84	51	–	–	–	–	–	–	–	–	–	–	–	–	–	–	–	–
CCN(CC)C(=O)c1c(N2CCN(C)CC2)c2cccnc2n2c(C(C)C)nnc12	–	–	34	88	3	74	86	92	94	39	85	99	85	Non-toxic	90	19	83	23
